Test [1] concerns the target Wee1-like protein kinase (Homo sapiens) (UniProt P30291). Nature of the test: Inhibition of human Wee1 (214 to end residues) using LSNLYHQGKFLQTFCGSPLYRRR as substrate measured after 40 mins in presence of [gamma33P]ATP by scintillation counting method.
For test [2], the target named is Casein kinase I isoform epsilon (Homo sapiens) (UniProt P49674). Nature of the test: Inhibition of human CK1epsilon at 10 uM using KRRRALS(p)VASLPGL as substrate measured after 120 mins in presence of [gamma33P]ATP by scintillation counting method. The method, boiled down:
(§1)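 Kinase panel of 422 kinases screened by Eurofins KinaseProfiler at a single test-compound concentration of 10 µM.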

For test [3], the species on record is Homo sapiens. Nature of the test: Inhibition of human activated Tec F514V mutant (174 to end residues) using EFPIYDFLPAKKK as substrate measured after 40 mins in presence of [gamma33P]ATP by scintillation counting method.
For test [4], the target named is Bromodomain and PHD finger-containing protein 3 (Homo sapiens) (UniProt Q9ULD4). Nature of the test: Binding affinity to human partial length BRPF3 (E588 to G701 residues) expressed in bacterial expression system at 1 uM by BROMOscan assay. In a few lines: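 BROMOscan bromodomain cross-screen run by an outside service, compound at 1 µM against 32 recombinant bromodomains. Binding given as percent of control.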

Test [5] concerns the target Ephrin type-A receptor 1 (Homo sapiens) (UniProt P21709). Kind of test: Inhibition of recombinant human EphA1 (568 to end residues) at 10 uM using KKKSPGEYVNIEF as substrate measured after 40 mins in presence of [gamma33P]ATP by scintillation counting method.
Test [6] has as its target Testis-specific serine/threonine-protein kinase 4 (Homo sapiens) (UniProt Q6SA08). Nature of the test: Inhibition of recombinant full-length human TSSK4 at 10 uM using KKLNRTLSFAEPG as substrate measured after 40 mins in presence of [gamma33P]ATP by scintillation counting method.
The target of test [7] is Serine/threonine-protein kinase TBK1 (Homo sapiens) (UniProt Q9UHD2). Kind of test: Inhibition of recombinant full-length human TBK1 at 10 uM using KRRRALS(p)VASLPGL as substrate measured after 40 mins in presence of [gamma33P]ATP by scintillation counting method.
Sequence of Serine/threonine-protein kinase TBK1 (Homo sapiens) (Q9UHD2 whole entry, the tested form may be a part): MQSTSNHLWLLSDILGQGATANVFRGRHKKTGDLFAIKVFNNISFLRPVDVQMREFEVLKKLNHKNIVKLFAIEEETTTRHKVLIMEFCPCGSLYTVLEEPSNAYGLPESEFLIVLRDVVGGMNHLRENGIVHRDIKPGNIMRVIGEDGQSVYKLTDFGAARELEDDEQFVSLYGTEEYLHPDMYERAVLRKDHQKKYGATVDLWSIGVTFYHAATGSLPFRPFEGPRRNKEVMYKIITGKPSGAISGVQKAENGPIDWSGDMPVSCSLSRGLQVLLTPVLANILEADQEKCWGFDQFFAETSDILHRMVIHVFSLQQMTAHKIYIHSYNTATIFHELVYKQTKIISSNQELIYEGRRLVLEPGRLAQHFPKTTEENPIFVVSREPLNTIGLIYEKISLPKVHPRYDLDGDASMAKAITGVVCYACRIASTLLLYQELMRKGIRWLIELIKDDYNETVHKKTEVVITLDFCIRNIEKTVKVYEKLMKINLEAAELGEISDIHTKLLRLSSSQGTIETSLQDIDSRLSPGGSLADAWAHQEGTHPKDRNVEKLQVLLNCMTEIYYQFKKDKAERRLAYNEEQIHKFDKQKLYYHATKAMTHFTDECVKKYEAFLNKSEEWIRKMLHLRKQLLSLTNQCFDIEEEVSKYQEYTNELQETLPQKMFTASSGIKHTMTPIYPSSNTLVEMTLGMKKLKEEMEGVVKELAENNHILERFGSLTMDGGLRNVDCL
The target in test [8] is Mitogen-activated protein kinase kinase kinase 9 (Homo sapiens) (UniProt P80192). Nature of the test: Inhibition of recombinant human MLK1 (134 to 414 residues) at 10 uM using casein as substrate measured after 40 mins in presence of [gamma33P]ATP by scintillation counting method.
The target of test [9] is SRSF protein kinase 1 (Homo sapiens) (UniProt Q96SB4). Kind of test: Inhibition of human SRPK1 (2 to end residues) using RSRSRSRSRSRSRSR as substrate measured after 40 mins in presence of [gamma33P]ATP by scintillation counting method. In a few lines: as §1
For test [10], the target named is Cyclin-dependent kinase 14/Cyclin-Y (Homo sapiens) (UniProt O94921+Q8ND76). Nature of the test: Inhibition of human CDK14/cyclinY at 10 uM by radiometric method. Format: protein-complex assay. In a few lines:
as §1

The target of test [11] is Protein kinase C delta type (Homo sapiens) (UniProt Q05655). Kind of test: Inhibition of recombinant human PKCdelta (2 to end residues) at 10 uM using ERMRPRKRQGSVRRRV as substrate measured after 40 mins in presence of [gamma33P]ATP by scintillation counting method.
The subject of test [12] is Protein kinase C eta type (Homo sapiens), P24723 [UNDEFINED MUTATION]. Nature of the test: Inhibition of recombinant human PKCeta V108L/G109R/L392Q mutant (2 to end residues) at 10 uM using ERMRPRKRQGSVRRRV as substrate measured after 40 mins in presence of [gamma33P]ATP by scintillation counting method.
Test [13] deals with CDK4/Cyclin D3 (Homo sapiens) (UniProt P11802+P30281). Nature of the test: Inhibition of recombinant full-length human CDK4/cyclinD3 at 10 uM using Rb fragment as substrate measured after 40 mins in presence of [gamma33P]ATP by scintillation counting method. Format: protein-complex assay.
Test [14] deals with Nucleosome-remodeling factor subunit BPTF (Homo sapiens, UniProt Q12830). Kind of test: Binding affinity to human N-terminal His-tagged FALZ assessed as change in melting temperature at 10 uM by SYPRO orange dye-based fluorescence assay. In a few lines: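 Thermal shift with His-tagged human bromodomain at 2 μM final in 10 mM HEPES pH 7.5, 500 mM NaCl. Compound at 10 μM final with 0.1% DMSO; SYPRO Orange at 1:1000. Equilibrated 3 min at 25 °C, then heated from 25 to 95 °C at 1 °C/min. Melting temperature shift taken from fluorescence; at least duplicate.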

For test [15], the target named is Ribosomal protein S6 kinase alpha-6 (Homo sapiens) (UniProt Q9UK32). Kind of test: Inhibition of recombinant full-length human Rsk4 at 10 uM using LRRASLG as substrate measured after 40 mins in presence of [gamma33P]ATP by scintillation counting method.
Sequence of Ribosomal protein S6 kinase alpha-6 (Homo sapiens) (Q9UK32 whole entry): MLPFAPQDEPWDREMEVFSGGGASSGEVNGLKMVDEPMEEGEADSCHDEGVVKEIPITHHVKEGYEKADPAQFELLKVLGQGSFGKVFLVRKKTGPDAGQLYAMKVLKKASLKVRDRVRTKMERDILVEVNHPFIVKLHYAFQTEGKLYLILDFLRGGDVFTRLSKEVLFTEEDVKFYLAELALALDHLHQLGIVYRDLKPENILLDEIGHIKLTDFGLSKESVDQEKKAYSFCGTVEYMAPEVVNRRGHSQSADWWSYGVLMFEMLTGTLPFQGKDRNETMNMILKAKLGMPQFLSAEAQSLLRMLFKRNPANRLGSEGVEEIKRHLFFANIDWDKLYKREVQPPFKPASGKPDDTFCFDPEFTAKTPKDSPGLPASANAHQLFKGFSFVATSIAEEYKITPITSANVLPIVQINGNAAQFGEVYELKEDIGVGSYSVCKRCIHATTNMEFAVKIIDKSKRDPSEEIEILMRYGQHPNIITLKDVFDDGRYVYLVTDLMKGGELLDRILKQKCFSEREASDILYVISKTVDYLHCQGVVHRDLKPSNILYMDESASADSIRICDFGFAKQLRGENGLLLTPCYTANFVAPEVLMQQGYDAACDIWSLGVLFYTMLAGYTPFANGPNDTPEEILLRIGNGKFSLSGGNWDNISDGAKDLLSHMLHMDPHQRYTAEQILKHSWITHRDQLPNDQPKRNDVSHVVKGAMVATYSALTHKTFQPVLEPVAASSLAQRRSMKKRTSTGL
Test [16] has as its target Serine/threonine-protein kinase 38-like (Homo sapiens) (UniProt Q9Y2H1). Nature of the test: Inhibition of recombinant human NDR2 (83 to end residues) at 10 uM using RSRSRSRSRSRSRSR as substrate measured after 40 mins in presence of [gamma33P]ATP by scintillation counting method.
Test [17] concerns the target Serine/threonine-protein kinase MRCK beta (Homo sapiens) (UniProt Q9Y5S2). Kind of test: Inhibition of recombinant human MRCKbeta (1 to 473 residues) at 10 uM using KKRNRTLTV as substrate measured after 40 mins in presence of [gamma33P]ATP by scintillation counting method.
Test [18] concerns the target Phosphatidylinositol 4-phosphate 5-kinase type-1 alpha (Homo sapiens) (UniProt Q99755). Kind of test: Inhibition of recombinant full-length human PIP5K1alpha at 10 uM using phosphatidylinositol 4-phosphate as substrate measured after 40 mins by HTRF assay.
In test [19] the target is Serine/threonine-protein kinase Chk2 (Homo sapiens) (UniProt O96017). Nature of the test: Inhibition of recombinant human CHK2 (5 to end residues) at 10 uM using KKKVSRSGLYRSPSMPENLNRPR as substrate measured after 40 mins in presence of [gamma33P]ATP by scintillation counting method.
Sequence of Serine/threonine-protein kinase Chk2 (Homo sapiens) (O96017 whole entry): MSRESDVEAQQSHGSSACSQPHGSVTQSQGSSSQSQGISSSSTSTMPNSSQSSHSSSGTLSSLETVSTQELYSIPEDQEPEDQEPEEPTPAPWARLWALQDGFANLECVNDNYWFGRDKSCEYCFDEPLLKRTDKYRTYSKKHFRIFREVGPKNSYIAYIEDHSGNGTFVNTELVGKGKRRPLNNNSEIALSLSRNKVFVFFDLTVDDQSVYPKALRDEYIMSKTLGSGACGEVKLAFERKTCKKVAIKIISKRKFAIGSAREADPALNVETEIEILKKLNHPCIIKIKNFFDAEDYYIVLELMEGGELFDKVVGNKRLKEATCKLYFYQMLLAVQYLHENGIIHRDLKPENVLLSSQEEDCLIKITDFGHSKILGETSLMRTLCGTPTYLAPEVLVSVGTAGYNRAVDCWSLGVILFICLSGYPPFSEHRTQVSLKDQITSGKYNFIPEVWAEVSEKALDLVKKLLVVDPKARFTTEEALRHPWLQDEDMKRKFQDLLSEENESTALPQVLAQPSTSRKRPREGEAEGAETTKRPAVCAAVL
Test [20] addresses Dual specificity tyrosine-phosphorylation-regulated kinase 1B (Homo sapiens) (UniProt Q9Y463). Nature of the test: Inhibition of recombinant full-length human DYRK1B at 10 uM using RRRFRPASPLRGPPK as substrate measured after 40 mins in presence of [gamma33P]ATP by scintillation counting method.
Test [21] relates to Fibroblast growth factor receptor 2 (Homo sapiens), P21802 [N549H]. Nature of the test: Inhibition of recombinant human FGFR2 N549H mutant (456 to 770 residues) at 10 uM using GGEEEEYFELVKKKK as substrate measured after 40 mins in presence of [gamma33P]ATP by scintillation counting method.
The target of test [22] is Ephrin type-B receptor 1 (Homo sapiens) (UniProt P54762). Kind of test: Inhibition of recombinant human EphB1 (564 to end residues) at 10 uM using KVEKIGEGTYGVVYK as substrate measured after 40 mins in presence of [gamma33P]ATP by scintillation counting method.

The source made the active and inactive calls. The rule behind the calls is not given here.

Our source for the inhibition, Activity and ΔTm values is ChEMBL document CHEMBL4350961, “Discovery of Pyrrolo[3,2- d]pyrimidin-4-one Derivatives as a New Class of Potent and Cell-Active Inhibitors of P300/CBP-Associated Factor Bromodomain” (J Med Chem, 2019).

What is called ΔTm is the change in melting temperature against a reference sample.

Sequence of Casein kinase I isoform epsilon (Homo sapiens) (P49674 whole entry, looked up, canonical isoform): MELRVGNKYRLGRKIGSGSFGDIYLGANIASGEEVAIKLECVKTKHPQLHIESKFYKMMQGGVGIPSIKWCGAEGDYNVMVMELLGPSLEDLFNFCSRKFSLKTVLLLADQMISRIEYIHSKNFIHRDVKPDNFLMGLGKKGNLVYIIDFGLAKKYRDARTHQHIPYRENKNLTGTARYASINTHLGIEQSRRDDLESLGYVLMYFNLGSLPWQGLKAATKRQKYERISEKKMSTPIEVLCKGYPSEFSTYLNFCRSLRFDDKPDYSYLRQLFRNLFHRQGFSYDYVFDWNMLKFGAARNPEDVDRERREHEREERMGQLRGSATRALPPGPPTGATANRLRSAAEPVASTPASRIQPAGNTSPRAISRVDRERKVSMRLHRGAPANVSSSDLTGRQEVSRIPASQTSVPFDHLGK
Sequence of Ephrin type-A receptor 1 (Homo sapiens) (P21709 whole entry): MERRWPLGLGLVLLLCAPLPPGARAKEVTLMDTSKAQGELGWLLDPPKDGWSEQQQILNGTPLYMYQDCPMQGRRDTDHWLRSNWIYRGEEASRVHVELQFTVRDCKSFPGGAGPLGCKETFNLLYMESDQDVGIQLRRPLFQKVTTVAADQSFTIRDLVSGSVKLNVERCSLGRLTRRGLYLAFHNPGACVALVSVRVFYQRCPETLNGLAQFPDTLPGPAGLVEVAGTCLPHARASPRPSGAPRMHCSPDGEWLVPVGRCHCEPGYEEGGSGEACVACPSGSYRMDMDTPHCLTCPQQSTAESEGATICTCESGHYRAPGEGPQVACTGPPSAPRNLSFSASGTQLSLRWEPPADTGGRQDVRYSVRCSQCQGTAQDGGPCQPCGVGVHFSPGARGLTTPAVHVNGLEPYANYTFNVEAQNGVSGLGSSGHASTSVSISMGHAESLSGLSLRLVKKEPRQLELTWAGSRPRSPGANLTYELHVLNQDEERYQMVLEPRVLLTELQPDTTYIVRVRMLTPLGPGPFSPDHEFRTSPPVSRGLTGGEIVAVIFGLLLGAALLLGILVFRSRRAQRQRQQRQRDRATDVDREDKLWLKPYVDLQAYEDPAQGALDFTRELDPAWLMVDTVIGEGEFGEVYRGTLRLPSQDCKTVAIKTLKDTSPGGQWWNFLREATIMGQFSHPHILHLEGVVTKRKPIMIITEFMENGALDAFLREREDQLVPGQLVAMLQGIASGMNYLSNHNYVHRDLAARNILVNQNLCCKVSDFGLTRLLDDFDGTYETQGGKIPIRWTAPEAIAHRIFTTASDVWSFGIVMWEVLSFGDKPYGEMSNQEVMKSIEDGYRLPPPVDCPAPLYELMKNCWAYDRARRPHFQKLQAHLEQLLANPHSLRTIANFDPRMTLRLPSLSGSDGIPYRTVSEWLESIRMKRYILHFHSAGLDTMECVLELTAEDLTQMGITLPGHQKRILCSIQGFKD
Sequence of Serine/threonine-protein kinase 38-like (Homo sapiens) (Q9Y2H1 2-464 limits assumed): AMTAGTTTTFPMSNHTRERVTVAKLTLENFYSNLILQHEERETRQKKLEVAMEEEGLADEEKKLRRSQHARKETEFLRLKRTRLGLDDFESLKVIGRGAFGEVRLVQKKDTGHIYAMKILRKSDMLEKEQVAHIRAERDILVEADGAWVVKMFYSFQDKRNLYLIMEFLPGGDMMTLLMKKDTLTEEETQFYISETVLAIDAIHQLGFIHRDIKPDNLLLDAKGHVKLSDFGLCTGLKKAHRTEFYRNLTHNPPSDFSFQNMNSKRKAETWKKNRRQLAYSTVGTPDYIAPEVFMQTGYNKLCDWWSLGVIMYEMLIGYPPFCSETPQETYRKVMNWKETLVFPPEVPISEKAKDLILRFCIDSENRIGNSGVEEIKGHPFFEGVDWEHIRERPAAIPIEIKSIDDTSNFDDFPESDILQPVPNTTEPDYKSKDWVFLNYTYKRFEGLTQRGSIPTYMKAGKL
Sequence of Testis-specific serine/threonine-protein kinase 4 (Homo sapiens) (Q6SA08 whole entry): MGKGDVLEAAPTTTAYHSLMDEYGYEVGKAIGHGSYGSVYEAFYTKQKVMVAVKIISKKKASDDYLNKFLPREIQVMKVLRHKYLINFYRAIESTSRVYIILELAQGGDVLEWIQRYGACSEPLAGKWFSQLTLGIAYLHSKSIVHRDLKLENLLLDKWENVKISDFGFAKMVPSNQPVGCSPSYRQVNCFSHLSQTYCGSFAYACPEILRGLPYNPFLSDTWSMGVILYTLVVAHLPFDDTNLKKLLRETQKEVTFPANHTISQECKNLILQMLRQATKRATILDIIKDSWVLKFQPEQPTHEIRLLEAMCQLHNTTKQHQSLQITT
Sequence of Dual specificity tyrosine-phosphorylation-regulated kinase 1B (Homo sapiens) (Q9Y463 whole entry, looked up, the tested form may be a part): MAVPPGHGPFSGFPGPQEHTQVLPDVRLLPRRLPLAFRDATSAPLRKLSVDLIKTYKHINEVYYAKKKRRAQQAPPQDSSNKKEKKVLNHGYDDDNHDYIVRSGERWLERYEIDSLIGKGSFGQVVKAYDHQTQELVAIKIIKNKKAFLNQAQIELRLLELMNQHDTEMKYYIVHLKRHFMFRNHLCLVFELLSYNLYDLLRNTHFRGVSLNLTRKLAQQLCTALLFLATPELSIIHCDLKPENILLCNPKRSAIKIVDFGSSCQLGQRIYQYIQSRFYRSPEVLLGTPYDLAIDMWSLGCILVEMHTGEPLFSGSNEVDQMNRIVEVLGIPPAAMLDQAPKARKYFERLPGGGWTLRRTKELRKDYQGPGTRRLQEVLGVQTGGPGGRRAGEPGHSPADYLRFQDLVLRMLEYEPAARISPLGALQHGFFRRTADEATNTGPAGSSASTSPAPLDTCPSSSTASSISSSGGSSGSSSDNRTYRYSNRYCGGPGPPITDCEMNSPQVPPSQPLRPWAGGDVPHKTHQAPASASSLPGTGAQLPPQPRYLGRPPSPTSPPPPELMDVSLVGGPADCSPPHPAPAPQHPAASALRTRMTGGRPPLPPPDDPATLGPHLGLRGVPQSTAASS

On to `CN1C[C@H](Nc2nc3cc[nH]c3c(=O)n2C)C[C@H](c2ccc3c(c2)OCCO3)C1`, for which the inhibition entry in test [1], in test [2], in test [3], in test [5], in test [6] and in [7] was “inactive” throughout. Also, the inhibition entry in test [8], in [9], in [10], in [11], in [12] and in test [13] was “inactive” each time. The inhibition entry in test [15], in test [16], in [17], in [18], in test [19] and in test [20] was “inactive” each time. The inhibition result in test [21] and in [22] was “inactive” throughout. Moreover, the outcome in [4] was Active. Besides, the ΔTm in [14] turned out to be 5.3 °C.
